Results on 3 compounds are retold here after ChEMBL document CHEMBL3526104 (Drug Metab Dispos, 2011).

Data set [1] relates to Homo sapiens. The experiment in a line: AUC in healthy human assessed as fold change at 100 mg, po in presence of 400 mg ketoconazole. The data set is classed as ADME, organism-based, Plasma. Also on record: dosed compound name Casopitant. As to conditions: in vivo. An outline of the steps:
(§1)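 Open-label study, healthy subjects (n=12 enrolled; 13 per treatment in table): single oral 100 mg dose given alone on Day 1, then with oral ketoconazole 400 mg once daily for 7 days, co-dosed on Day 4 of ketoconazole. Plasma parent drug measured by validated HPLC-MS/MS at selected time points; ratios from geometric means of AUC(0-t) and Cmax, 90% CI.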

Data set [2] is described as follows: AUC (0 to t) in healthy human at 100 mg, po administered as single dose. Details: dosed compound name Casopitant. The following applies: plasma. The data set is classed as ADME, organism-based.
The nature of data set [3]: Unbound fraction in human plasma. The data set is classed as ADME, cell-free.
A short description of data set [4]: AUC (0 to t) in healthy human at 150 mg, po administered as single dose. The data set is classed as ADME, organism-based. Also on record: dosed compound name Casopitant. As to conditions: plasma.
Data set [5] can be described thus: Half life in healthy human at 150 mg, po administered as single dose on day 8 and cotreated with rifampin at 600 mg, po qd on day 1 to 9. The data set is classed as ADME, organism-based. Details: dosed compound name Casopitant. As to conditions: in vivo.
The target of data set [6] is T1, Cytochrome P450 3A4 (Homo sapiens, UniProt P08684). The experiment in a line: Fraction of drug metabolized assessed as human CYP3A4-mediated drug metabolism. The data set is classed as ADME. As to conditions: recombinant enzyme.
A short description of data set [7]: Lipophilicity, log P of the compound. The data set is classed as physicochemical. The following applies: octanol/water.
Data set [8] can be described thus: Cmax in healthy human at 100 mg, po administered as single dose on day 4 and cotreated with ketoconazole at 400 mg, po qd on day 1 to 7. The data set is classed as ADME, organism-based. As to conditions: in vivo.
In a further data set the target is CYP3A4 (Homo sapiens, UniProt P08684). The experiment in a line: Metabolism dependent inactivation of CYP3A4 in human liver microsomes pretreated with compound in presence of midazolam substrate and NADPH by HPLC-MS/MS method relative to untreated control. The following applies: probe midazolam.
Data set [9] in a line: AUC (0 to t) in healthy human at 100 mg, po administered as single dose on day 4 and cotreated with ketoconazole at 400 mg, po qd on day 1 to 7. The following applies: plasma. Details: dosed compound name Casopitant. The data set is classed as ADME, organism-based.
For another data set, the system named is Liver microsome. The experiment in a line: Intrinsic clearance in human liver microsomes assessed per mg protein. The data set is classed as ADME. The method, boiled down: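 CLint derived from Km and Vmax of GSK525060 formation in human liver microsomes. […] Metabolite measured by HPLC-MS/MS; Michaelis-Menten fit by non-linear regression.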
Data set [10] in a line: AUC (0 to t) in healthy human at 150 mg, po administered as single dose on day 8 and cotreated with rifampin at 600 mg, po qd on day 1 to 9. The data set is classed as ADME, organism-based. Also on record: dosed compound name Casopitant. The following applies: plasma.
Data set [11] in a line: Half life in healthy human at 150 mg, po administered as single dose. The data set is classed as ADME, organism-based. Details: dosed compound name Casopitant. As to conditions: in vivo.
Data set [12] is described as follows: Dissociation constant, pKa of the compound. The data set is classed as physicochemical.
The nature of data set [13]: Cmax in healthy human at 100 mg, po administered as single dose. The data set is classed as ADME, organism-based. As to conditions: in vivo.
Data set [14] concerns Homo sapiens. The experiment in a line: Cmax in healthy human assessed as fold change at 150 mg, po in presence of 600 mg rifampin. The data set is classed as ADME, organism-based. Details: dosed compound name Casopitant. As to conditions: in vivo. The method, boiled down:
(§2)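 Open-label study, 12 healthy subjects: single oral 150 mg dose alone on Day 1, then with oral rifampin 600 mg once daily (study Days 9-17), co-dosed on Day 16. Plasma parent drug measured by validated HPLC-MS/MS at selected time points; fold change from geometric means of AUC(0-t) and Cmax, 90% CI.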

The target of data set [15] is T1, Cytochrome P450 3A4. Briefly: Drug metabolism assessed as human recombinant CYP3A4-mediated GSK525060 formation at 10 uM after 30 mins by HPLC-MS/MS method. The data set is classed as ADME. As to conditions: recombinant enzyme, 0.5 h. The method, boiled down:
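Recombinant human CYP3A4 in 50 mM phosphate buffer, pH 7.4, with an NADPH-generating system. […] GSK525060 formation quantified by HPLC-MS/MS.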

Data set [16] is described as follows: Tmax in healthy human at 100 mg, po administered as single dose on day 4 and cotreated with ketoconazole at 400 mg, po qd on day 1 to 7. Also on record: dosed compound name Casopitant. The following applies: in vivo. The data set is classed as ADME, organism-based.
The nature of data set [17]: Unbound fraction in human gut. The data set is classed as ADME, tissue-based. Also on record: dosed compound name Casopitant.
For data set [18], the system named is Homo sapiens. The experiment in a line: Cmax in healthy human assessed as fold change at 100 mg, po in presence of 400 mg ketoconazole. Also on record: dosed compound name Casopitant. The following applies: in vivo. The data set is classed as ADME, organism-based. The method, boiled down: as §1
Data set [19] deals with Homo sapiens. Briefly: AUC in healthy human assessed as fold change at 150 mg, po in presence of 600 mg rifampin. As to conditions: in vivo. Also on record: dosed compound name Casopitant. The data set is classed as ADME, organism-based, Plasma. The method, boiled down:
as §2

Data set [20] is described as follows: Tmax in healthy human at 150 mg, po administered as single dose on day 8 and cotreated with rifampin at 600 mg, po qd on day 1 to 9. The data set is classed as ADME, organism-based. Details: dosed compound name Casopitant. As to conditions: in vivo.
For data set [21], the target named is T1, Cytochrome P450 3A4. Briefly: Drug metabolism in human liver microsomes assessed as CYP3A4-mediated GSK525060 formation at 5 to 20 uM up to 30 mins by HPLC-MS/MS method. The data set is classed as ADME. As to conditions: 0.5 h. An outline of the steps: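 Pooled human liver microsomes in 50 mM phosphate buffer, pH 7.4, with an NADPH-generating system. […] GSK525060 measured by HPLC-MS/MS.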

A short description of data set [22]: Cmax in healthy human at 150 mg, po administered as single dose. The data set is classed as ADME, organism-based. As to conditions: in vivo.
Data set [23] can be described thus: Cmax in healthy human at 150 mg, po administered as single dose on day 8 and cotreated with rifampin at 600 mg, po qd on day 1 to 9. The data set is classed as ADME, organism-based. As to conditions: in vivo.
Data set [24] in a line: Tmax in healthy human at 150 mg, po administered as single dose. As to conditions: in vivo. The data set is classed as ADME, organism-based. Details: dosed compound name Casopitant.
Data set [25] in a line: Volume of distribution at steady state in human. As to conditions: in vivo, read-out: Vdss. Also on record: dosed compound name Casopitant. The data set is classed as ADME, organism-based.
A short description of data set [26]: Tmax in healthy human at 100 mg, po administered as single dose. The data set is classed as ADME, organism-based. Details: dosed compound name Casopitant. As to conditions: in vivo.
For data set [27], the system named is Homo sapiens. Briefly: AUC (0 to infinity) in healthy human assessed as fold change in presence of casopitant 30 mg, po once daily administered for 3 days. The data set is classed as ADME, organism-based, Plasma. As to conditions: in vivo, 72 h.
The test system of data set [28] is Homo sapiens. The experiment in a line: AUC (0 to infinity) in healthy human assessed as fold change in presence of casopitant 120 mg, po once daily administered for 14 days. The data set is classed as ADME, organism-based, Plasma. The following applies: in vivo, 336 h.
Data set [29] concerns Homo sapiens. Briefly: AUC (0 to infinity) in healthy human assessed as fold change in presence of casopitant 120 mg, po once daily administered for 3 days. The data set is classed as ADME, organism-based, Plasma. As to conditions: in vivo, 72 h.
Data set [30] has as its system Homo sapiens. The experiment in a line: AUC (0 to infinity) in healthy human assessed as fold change in presence of casopitant 30 mg, po once daily administered for 14 days. The following applies: in vivo, 336 h. The data set is classed as ADME, organism-based, Plasma.

Structures are written as SMILES.

Usually AUC(0-t) stands for exposure summed from dosing to a finite time, without extrapolation to infinity. The term fraction unbound denotes free concentration divided by total concentration. Low values mean little free substance, high ones much free substance. The half-life is the time needed for the level to fall by half in the phase considered. As a reminder, the logP is the decadic logarithm of the partition coefficient of the neutral form, usually between octanol and water. A lower logP goes with lower lipophilicity. The Cmax is the highest concentration seen after dosing. Usually pKa stands for the pH at which an ionisable group is half protonated. Read a low pKa as a stronger acid or weaker base. Usually Tmax stands for the time from dosing to the highest level.

T1 sequence (P08684 whole entry): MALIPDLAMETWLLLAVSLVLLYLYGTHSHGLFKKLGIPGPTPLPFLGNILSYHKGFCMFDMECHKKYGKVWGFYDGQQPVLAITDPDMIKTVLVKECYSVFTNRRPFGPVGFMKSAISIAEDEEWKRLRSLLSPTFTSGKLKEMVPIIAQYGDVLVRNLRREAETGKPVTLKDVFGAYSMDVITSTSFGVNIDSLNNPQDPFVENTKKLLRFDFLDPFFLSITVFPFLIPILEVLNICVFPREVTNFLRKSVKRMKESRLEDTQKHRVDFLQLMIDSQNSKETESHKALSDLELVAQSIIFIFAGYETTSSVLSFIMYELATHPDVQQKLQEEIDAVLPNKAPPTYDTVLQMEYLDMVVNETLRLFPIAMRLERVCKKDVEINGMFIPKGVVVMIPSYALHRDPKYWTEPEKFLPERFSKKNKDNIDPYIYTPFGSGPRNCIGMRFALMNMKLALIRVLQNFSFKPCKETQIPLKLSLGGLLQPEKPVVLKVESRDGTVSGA
CYP3A4, sequence (P08684 whole entry): as above

For `CC(=O)N1CCN([C@H]2CCN(C(=O)N(C)[C@H](C)c3cc(C(F)(F)F)cc(C(F)(F)F)c3)[C@@H](c3ccc(F)cc3C)C2)CC1` [CASOPITANT], the “fold change (FC)” value in the data set with Homo sapiens [1] was determined as 12.1; with Homo sapiens [14] it was 0.11; with Homo sapiens [18] it was 2.71; in the data set with Homo sapiens [19], 0.04. The AUC(0-t) in [2] was 2590 ng·h/mL; in data set [4], 6570 ng·h/mL; in data set [9], 31200 ng·h/mL; in data set [10], 273 ng·h/mL. Further, the fraction unbound came to 0.005 in [3] and 1 in data set [17]. Also, the half-life in data set [5] was 6.45 h; in data set [11] it was 19.2 h. Moreover, at Cytochrome P450 3A4 [6], the Fm was found to be 1. Further, in [7], the logP stood at 5.6. The Cmax stood at 1250 ng/mL in [8], 457 ng/mL in data set [13], 847 ng/mL in [22] and 93.2 ng/mL in [23]. Also, on CYP3A4, the KI amounted to 3.1 µM. The compound further yielded a CLint in the data set with Liver microsome of 25 µL/min/mg. The pKa in [12] was 6.3. The Drug metabolism entry at Cytochrome P450 3A4 [15] and at Cytochrome P450 3A4 [21] was “metabolite_detected” each time. For the same compound, the Tmax in data set [16] is 2 h; in [20], 1 h; in data set [24], 1.25 h; in data set [26], 1 h. Besides, the Vd in [25] worked out at 2.58 L/kg.
In the case of `Cc1ncc2n1-c1ccc(Cl)cc1C(c1ccccc1F)=NC2` [MIDAZOLAM], the “fold change (FC)” value in the data set on Homo sapiens [27] was found to be 2.02; with Homo sapiens [28] it was 3.49; in the data set on Homo sapiens [29] it was 2.67; with Homo sapiens [30] it was 1.76.
`COC(=O)C1=C(C)NC(C)=C(C(=O)OC)C1c1ccccc1[N+](=O)[O-]` [NIFEDIPINE]: the “fold change (FC)” value in the data set on Homo sapiens [27] is recorded as 1.56; with Homo sapiens [28], 1.42; in the data set on Homo sapiens [29], 1.77; with Homo sapiens [30], 1.61.
